According to ChEMBL document CHEMBL1275272, “Synthesis, characterization and antimicrobial activity of some disubstituted 1,3,4-oxadiazoles carrying 2-(aryloxymethyl)phenyl moiety” (2010):
In brackets after ≈: the same amount, converted by molar mass.

How the values were obtained:
Format in all cases: functional
[1] = test system: Staphylococcus aureus; test: Antibacterial activity against Staphylococcus aureus after 16 to 18 hrs by serial dilution method; conditions: for MIC: Staphylococcus aureus
Procedure, shortened: (§1)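 The test compound was dissolved in DMF and serially diluted. A standard drop of the prepared microbial culture was added to each dilution, and tubes were incubated at 37 °C for 16–18 h. MIC was taken as the highest dilution that stayed clear with no visible turbidity.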

[2] = test system: Escherichia coli; test: Antibacterial activity against Escherichia coli after 16 to 18 hrs by serial dilution method; conditions: for MIC: Escherichia coli; procedure, shortened: as §1
[3] = test system: Pseudomonas aeruginosa; test: Antibacterial activity against Pseudomonas aeruginosa after 16 to 18 hrs by serial dilution method; conditions: for MIC: Pseudomonas aeruginosa; procedure, shortened: as §1
[4] = test system: Klebsiella pneumoniae; test: Antibacterial activity against Klebsiella pneumoniae after 16 to 18 hrs by serial dilution method; conditions: for MIC: Klebsiella pneumoniae
[5] = test system: Talaromyces marneffei; test: Antifungal activity against Penicillium marneffei after 16 to 18 hrs by serial dilution method; conditions: for MIC: Talaromyces marneffei; procedure, shortened: as §1
[6] = test system: Trichophyton mentagrophytes; test: Antifungal activity against Trichophyton mentagrophytes after 16 to 18 hrs by serial dilution method; conditions: for MIC: Trichophyton mentagrophytes
[7] = test system: Aspergillus flavus; test: Antifungal activity against Aspergillus flavus after 16 to 18 hrs by serial dilution method; conditions: for MIC: Aspergillus flavus; procedure, shortened: as §1
[8] = test system: Aspergillus fumigatus; test: Antifungal activity against Aspergillus fumigatus after 16 to 18 hrs by serial dilution method; conditions: for MIC: Aspergillus fumigatus

MIC [1] | MIC [2] | MIC [3] | MIC [4] | MIC [5] | MIC [6] | MIC [7] | MIC [8] | Structure (SMILES) | inhibition zone (IZ) [1] | inhibition zone (IZ) [2] | inhibition zone (IZ) [3] | inhibition zone (IZ) [4] | inhibition zone (IZ) [5] | inhibition zone (IZ) [6] | inhibition zone (IZ) [7] | inhibition zone (IZ) [8]
25 µg/mL (≈ 55.3 µM) | 25 µg/mL (≈ 55.3 µM) | 25 µg/mL (≈ 55.3 µM) | 25 µg/mL (≈ 55.3 µM) | 25 µg/mL (≈ 55.3 µM) | 25 µg/mL (≈ 55.3 µM) | 25 µg/mL (≈ 55.3 µM) | 25 µg/mL (≈ 55.3 µM) | Cc1cccc(OCc2ccccc2-c2nn(CNc3cc(C)ccc3Cl)c(=S)o2)c1 | <10 mm | <10 mm | <10 mm | <10 mm | <10 mm | <10 mm | <10 mm | <10 mm
25 µg/mL (≈ 55.3 µM) | 25 µg/mL (≈ 55.3 µM) | 25 µg/mL (≈ 55.3 µM) | 25 µg/mL (≈ 55.3 µM) | 25 µg/mL (≈ 55.3 µM) | 25 µg/mL (≈ 55.3 µM) | 25 µg/mL (≈ 55.3 µM) | 25 µg/mL (≈ 55.3 µM) | Cc1ccc(OCc2ccccc2-c2nn(CNc3cc(C)ccc3Cl)c(=S)o2)cc1 | <10 mm | <10 mm | <10 mm | <10 mm | <10 mm | <10 mm | <10 mm | <10 mm
25 µg/mL (≈ 52.9 µM) | 25 µg/mL (≈ 52.9 µM) | 25 µg/mL (≈ 52.9 µM) | 25 µg/mL (≈ 52.9 µM) | 25 µg/mL (≈ 52.9 µM) | 25 µg/mL (≈ 52.9 µM) | 25 µg/mL (≈ 52.9 µM) | 25 µg/mL (≈ 52.9 µM) | Cc1ccc(Cl)c(NCn2nc(-c3ccccc3COc3ccc(Cl)cc3)oc2=S)c1 | <10 mm | <10 mm | <10 mm | <10 mm | <10 mm | <10 mm | <10 mm | <10 mm
25 µg/mL (≈ 76.6 µM) | 25 µg/mL (≈ 76.6 µM) | 25 µg/mL (≈ 76.6 µM) | 25 µg/mL (≈ 76.6 µM) | 25 µg/mL (≈ 76.6 µM) | 25 µg/mL (≈ 76.6 µM) | 25 µg/mL (≈ 76.6 µM) | 25 µg/mL (≈ 76.6 µM) | CCSc1nnc(-c2ccccc2COc2ccccc2C)o1 | <10 mm | <10 mm | <10 mm | <10 mm | <10 mm | <10 mm | <10 mm | <10 mm
25 µg/mL (≈ 76.6 µM) | 25 µg/mL (≈ 76.6 µM) | 25 µg/mL (≈ 76.6 µM) | 25 µg/mL (≈ 76.6 µM) | 25 µg/mL (≈ 76.6 µM) | 25 µg/mL (≈ 76.6 µM) | 25 µg/mL (≈ 76.6 µM) | 25 µg/mL (≈ 76.6 µM) | CCSc1nnc(-c2ccccc2COc2cccc(C)c2)o1 | <10 mm | <10 mm | <10 mm | <10 mm | <10 mm | <10 mm | <10 mm | <10 mm
25 µg/mL (≈ 76.6 µM) | 25 µg/mL (≈ 76.6 µM) | 25 µg/mL (≈ 76.6 µM) | 25 µg/mL (≈ 76.6 µM) | 25 µg/mL (≈ 76.6 µM) | 25 µg/mL (≈ 76.6 µM) | 25 µg/mL (≈ 76.6 µM) | 25 µg/mL (≈ 76.6 µM) | CCSc1nnc(-c2ccccc2COc2ccc(C)cc2)o1 | <10 mm | <10 mm | <10 mm | <10 mm | <10 mm | <10 mm | <10 mm | <10 mm
25 µg/mL (≈ 72.1 µM) | 25 µg/mL (≈ 72.1 µM) | 25 µg/mL (≈ 72.1 µM) | 25 µg/mL (≈ 72.1 µM) | 25 µg/mL (≈ 72.1 µM) | 25 µg/mL (≈ 72.1 µM) | 25 µg/mL (≈ 72.1 µM) | 25 µg/mL (≈ 72.1 µM) | CCSc1nnc(-c2ccccc2COc2ccc(Cl)cc2)o1 | <10 mm | <10 mm | <10 mm | <10 mm | <10 mm | <10 mm | <10 mm | <10 mm
25 µg/mL (≈ 64.4 µM) | 25 µg/mL (≈ 64.4 µM) | 25 µg/mL (≈ 64.4 µM) | 25 µg/mL (≈ 64.4 µM) | 25 µg/mL (≈ 64.4 µM) | 25 µg/mL (≈ 64.4 µM) | 25 µg/mL (≈ 64.4 µM) | 25 µg/mL (≈ 64.4 µM) | Cc1ccccc1OCc1ccccc1-c1nnc(SCc2ccccc2)o1 | <10 mm | <10 mm | <10 mm | <10 mm | <10 mm | <10 mm | <10 mm | <10 mm
25 µg/mL (≈ 64.4 µM) | 25 µg/mL (≈ 64.4 µM) | 25 µg/mL (≈ 64.4 µM) | 25 µg/mL (≈ 64.4 µM) | 25 µg/mL (≈ 64.4 µM) | 25 µg/mL (≈ 64.4 µM) | 25 µg/mL (≈ 64.4 µM) | 25 µg/mL (≈ 64.4 µM) | Cc1cccc(OCc2ccccc2-c2nnc(SCc3ccccc3)o2)c1 | <10 mm | <10 mm | <10 mm | <10 mm | <10 mm | <10 mm | <10 mm | <10 mm
6.25 µg/mL (≈ 13.3 µM) | 6.25 µg/mL (≈ 13.3 µM) | 6.25 µg/mL (≈ 13.3 µM) | 6.25 µg/mL (≈ 13.3 µM) | 12.5 µg/mL (≈ 26.5 µM) | 12.5 µg/mL (≈ 26.5 µM) | 6.25 µg/mL (≈ 13.3 µM) | 6.25 µg/mL (≈ 13.3 µM) | Cc1cccc(OCc2ccccc2-c2nn(CNc3cccc(C(F)(F)F)c3)c(=S)o2)c1 | 16 mm | 16 mm | 16 mm | 16 mm | 11 mm | 11 mm | 16 mm | 16 mm
6.25 µg/mL (≈ 13.3 µM) | 6.25 µg/mL (≈ 13.3 µM) | 6.25 µg/mL (≈ 13.3 µM) | 6.25 µg/mL (≈ 13.3 µM) | 6.25 µg/mL (≈ 13.3 µM) | 6.25 µg/mL (≈ 13.3 µM) | 6.25 µg/mL (≈ 13.3 µM) | 6.25 µg/mL (≈ 13.3 µM) | Cc1ccc(OCc2ccccc2-c2nn(CNc3cccc(C(F)(F)F)c3)c(=S)o2)cc1 | 16 mm | 16 mm | 16 mm | 16 mm | 16 mm | 16 mm | 16 mm | 16 mm
6.25 µg/mL (≈ 12.7 µM) | 6.25 µg/mL (≈ 12.7 µM) | 6.25 µg/mL (≈ 12.7 µM) | 6.25 µg/mL (≈ 12.7 µM) | 6.25 µg/mL (≈ 12.7 µM) | 6.25 µg/mL (≈ 12.7 µM) | 6.25 µg/mL (≈ 12.7 µM) | 6.25 µg/mL (≈ 12.7 µM) | FC(F)(F)c1cccc(NCn2nc(-c3ccccc3COc3ccc(Cl)cc3)oc2=S)c1 | 16 mm | 16 mm | 16 mm | 16 mm | 16 mm | 16 mm | 16 mm | 16 mm
25 µg/mL (≈ 46.8 µM) | 25 µg/mL (≈ 46.8 µM) | 25 µg/mL (≈ 46.8 µM) | 25 µg/mL (≈ 46.8 µM) | 25 µg/mL (≈ 46.8 µM) | 25 µg/mL (≈ 46.8 µM) | 25 µg/mL (≈ 46.8 µM) | 25 µg/mL (≈ 46.8 µM) | Cc1ccccc1OCc1ccccc1-c1nn(CNc2ccc(Cl)cc2C(=O)C(F)(F)F)c(=S)o1 | <10 mm | <10 mm | <10 mm | <10 mm | <10 mm | <10 mm | <10 mm | <10 mm
25 µg/mL (≈ 46.8 µM) | 25 µg/mL (≈ 46.8 µM) | 25 µg/mL (≈ 46.8 µM) | 25 µg/mL (≈ 46.8 µM) | 25 µg/mL (≈ 46.8 µM) | 25 µg/mL (≈ 46.8 µM) | 25 µg/mL (≈ 46.8 µM) | 25 µg/mL (≈ 46.8 µM) | Cc1cccc(OCc2ccccc2-c2nn(CNc3ccc(Cl)cc3C(=O)C(F)(F)F)c(=S)o2)c1 | <10 mm | <10 mm | <10 mm | <10 mm | <10 mm | <10 mm | <10 mm | <10 mm
25 µg/mL (≈ 46.8 µM) | 25 µg/mL (≈ 46.8 µM) | 25 µg/mL (≈ 46.8 µM) | 25 µg/mL (≈ 46.8 µM) | 25 µg/mL (≈ 46.8 µM) | 25 µg/mL (≈ 46.8 µM) | 25 µg/mL (≈ 46.8 µM) | 25 µg/mL (≈ 46.8 µM) | Cc1ccc(OCc2ccccc2-c2nn(CNc3ccc(Cl)cc3C(=O)C(F)(F)F)c(=S)o2)cc1 | <10 mm | <10 mm | <10 mm | <10 mm | <10 mm | <10 mm | <10 mm | <10 mm
25 µg/mL (≈ 45.1 µM) | 25 µg/mL (≈ 45.1 µM) | 25 µg/mL (≈ 45.1 µM) | 25 µg/mL (≈ 45.1 µM) | 25 µg/mL (≈ 45.1 µM) | 25 µg/mL (≈ 45.1 µM) | 25 µg/mL (≈ 45.1 µM) | 25 µg/mL (≈ 45.1 µM) | O=C(c1cc(Cl)ccc1NCn1nc(-c2ccccc2COc2ccc(Cl)cc2)oc1=S)C(F)(F)F | <10 mm | <10 mm | <10 mm | <10 mm | <10 mm | <10 mm | <10 mm | <10 mm
25 µg/mL (≈ 55.3 µM) | 25 µg/mL (≈ 55.3 µM) | 25 µg/mL (≈ 55.3 µM) | 25 µg/mL (≈ 55.3 µM) | 25 µg/mL (≈ 55.3 µM) | 25 µg/mL (≈ 55.3 µM) | 25 µg/mL (≈ 55.3 µM) | 25 µg/mL (≈ 55.3 µM) | Cc1ccc(Cl)c(NCn2nc(-c3ccccc3COc3ccccc3C)oc2=S)c1 | <10 mm | <10 mm | <10 mm | <10 mm | <10 mm | <10 mm | <10 mm | <10 mm
